# FLuc stim CS: firefly luciferase counter-screen for stimulation assays. P08659. ATPlite luciferase biochemical, luminescence, 10 min; 0 = ATP-free wells, 1 = DMSO control. activation factor at 10 µM. 200,000 tested, under 10 active. AID 1027;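 active = luciferase activation factor, scaled between plate controls, of at least 2 with compound at 10 µM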
# Target sequence (P08659 whole entry, looked up): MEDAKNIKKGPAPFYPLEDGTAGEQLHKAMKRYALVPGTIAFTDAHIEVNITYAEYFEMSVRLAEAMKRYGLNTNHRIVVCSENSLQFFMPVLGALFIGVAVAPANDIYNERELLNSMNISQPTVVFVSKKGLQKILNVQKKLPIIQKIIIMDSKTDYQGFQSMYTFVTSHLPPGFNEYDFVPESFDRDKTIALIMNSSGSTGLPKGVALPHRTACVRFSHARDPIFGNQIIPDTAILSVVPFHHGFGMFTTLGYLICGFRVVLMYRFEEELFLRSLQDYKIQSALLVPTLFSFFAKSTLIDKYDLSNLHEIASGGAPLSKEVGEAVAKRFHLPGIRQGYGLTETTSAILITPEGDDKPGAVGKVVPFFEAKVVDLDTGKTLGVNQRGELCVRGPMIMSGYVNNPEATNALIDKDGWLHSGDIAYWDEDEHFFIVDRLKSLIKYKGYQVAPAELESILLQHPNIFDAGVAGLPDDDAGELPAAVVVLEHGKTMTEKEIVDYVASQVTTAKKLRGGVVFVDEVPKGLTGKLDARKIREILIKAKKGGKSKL
#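 Assay system: Luciferase/luciferin detection reagent, cell-free biochemical luciferase assay / Read-out: luciferase activation / Benchmarks: No-ATP low control, compound-free enzyme-plus-ATP high control / Medium: PBS buffer for ATP / Detection: luminescence measurement of luciferase light output / Schedule: 10 min at ambient temperature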
# TRAIL sens C8: sensitizes caspase-8 expressing cells to TRAIL; NB7+C8 cells + TRAIL, ATPlite viability luminescence; inhibition (viability loss, TRAIL sensitization), % at 10 µM; 360,000 compounds, 1% hits;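 active = compounds causing at least 50% loss of cell viability in the single-dose screen, relative to plate controls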
# FLuc inhib CS: Photinus pyralis luciferase inhibition counter-screen; ATPLite firefly luciferase biochemical luminescence, 10 min; P08659; 200,000 compounds, 1.5% hits; inhibition, % at 10 µM;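 active = inhibition above about 50% when tested at 10 µM, limit read from the data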
# beta cell repl: MIN6 beta-cell proliferation induction; MIN6 cells proliferation, ATPlite luminescence, 48 h; cells starved in 0.2% serum; 100% = growth in 10% serum; proliferation, % at 10 µM; 330,000 compounds, 0.29% hits; AID 2380;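 active = compounds whose signal lies at least 3.5 SD above the mean of all wells on their plate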;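 also: 0% = DMSO-treated cells in low-serum medium and 100% = 10% serum control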
# PPC-1+TRAIL kill: PPC-1 cancer cell killing with TRAIL present; PPC-1 cells + TRAIL, ATPLite viability luminescence; cell killing (% activity), % at 4 µM or 5 µM; 220,000 compounds, 0.41% hits;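 active = cell killing above 50% in the first pass at 4 µM, then a duplicate retest at 5 µM averaging 50% or more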;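 also: plate controls were cells with TRAIL plus DMSO for no effect and medium-only wells lacking cells for full effect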
# hiPSC survival: hiPSC single-cell survival enhancement; ATPlite luminescence; 100% = ROCK inhibitor wells, 0% = DMSO; survival enhancement, % at 20 µM; 360,000 compounds, 0.044% hits; in the data active = survival enhancement above about 18%;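 also: cells exposed to compounds for 16 hours before the ATP read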
# * = called active by the depositor; . = no result given. Sampled rows, rich in hits. Any-hit rate of the full collection: about 1.8%.
SMILES,FLuc stim CS,TRAIL sens C8,FLuc inhib CS,beta cell repl,PPC-1+TRAIL kill,hiPSC survival
N/C(=N\N=C\c1ccc2c(c1)OCO2)c1nonc1N,0.2,40.3,78.5*,-3.6,18.8,-4.4
CC/C(=N\NC(N)=O)c1ccc(OC(F)F)cc1,.,-9.7,.,2.1,16.3,-0.2
O=C1NC(c2ccc3ccccc3c2)Nc2ccccc21 (centres undefined),.,29.2,.,.,.,-1.6
Cc1cc(C)n(CCC(=O)Nc2ccc(-c3ccno3)cc2)n1,.,-4.3,.,0.1,.,1.2
O=C(NCCc1ccccc1)c1ccc2c(c1)OCCCO2,.,92.3*,.,-3.9,.,-0.7
CC(C)CC(/C(O)=C(\C#N)c1nc2ccccc2[nH]1)N1C(=O)c2ccccc2C1=O (centres undefined),1,65.1*,-3.9,0.4,0.0,1.6
CCc1ccc(C(=O)COC(=O)c2cccs2)cc1,0.1,-0.8,87.0*,-1.2,11.4,-3.5
COC(c1ccccc1)c1nc2ccccc2[nH]c1=O (centres undefined),.,-11.8,.,-3.5,.,0.3
CC1=C(C(=O)N2CCCCCC2)CC(CC(=O)NCc2cccs2)C(=O)N1Cc1ccccc1 (centres undefined),.,-1.4,.,.,.,1.0
CC(=O)n1cc(N(C(=O)CCl)c2ccc(C)cc2)c2ccccc21,.,95.0*,.,-4.1,38.5,-0.3
COc1ccccc1Cc1c(-c2ccccc2)nc2cc(C)c(Br)c(C)n12,.,22.8,.,.,.,-0.8
COc1cccc(C(=O)Nc2ccc3c(c2)OCO3)c1OC,.,29.1,.,-2.3,.,0.2
C[C@@H](NC(=O)[C@@H]1Cc2ccccc2CN1C(=O)OC(C)(C)C)C(=O)NCC1CCCO1 (some centres undefined),.,3.5,.,5.1,.,0.0
Cn1nc(-c2ccccc2)c(C(O)c2ccccc2C(F)(F)F)c1Cl (centres undefined),0.9,7.4,5.5,1.8,-4.9,21.6*
C=CCOC(=O)Cn1cnc2c(sc3nc(C)cc(C)c32)c1=O,.,8.0,.,0.6,.,0.2
CCCC[C@@H]1CNCCN1CCc1cccc2ccccc12,.,16.5,.,-6.1,.,-1.1
COc1ccc(-c2nc(SC(C)C(=O)NCC3CCCO3)n[nH]2)cc1 (centres undefined),.,8.3,.,-2.5,.,0.0
Cc1cc(/C=C(\C#N)C(=O)Nc2ccccc2)c(C)n1-c1cccnc1,0.5,33.8,50.7*,-3.3,25.7,-3.1
Cc1ccc(Cl)cc1N1CCN(C(=O)c2noc(C)c2[N+](=O)[O-])CC1,.,94.6*,.,-3.6,.,0.8
CCCNC(=O)C1(C)CCCN(C(=O)c2cccnc2Oc2ccccc2)C1 (centres undefined),.,-10.2,.,.,.,-0.4
O=C(Nc1cccc([N+](=O)[O-])c1)c1cc2ccccc2cc1O,.,59.6*,.,-5.7,27.8,-0.6
CCOc1ccccc1NC(=O)C1CCCN(S(=O)(=O)c2ccc(-n3cnnn3)cc2)C1 (centres undefined),.,-7.4,.,0.3,.,-0.5
CCCCCc1cc(=O)oc2c(C(CCN(CC)CC)c3cc(OC)c(OC)c(OC)c3)c(OC)cc(OC)c12 (centres undefined),.,75.0*,.,-9.0,12.7,-4.3
CCCc1nc2c(=O)n(C)c(=O)nc-2n(C)n1,1.1,96.5*,-5.0,.,42.9,0.3
CC1(C)N=C(N)N=C(N)N1c1ccc(OCC(=O)N2CCOCC2)cc1,.,75.2*,.,.,.,4.2
SMILES,FLuc stim CS,TRAIL sens C8,FLuc inhib CS,beta cell repl,PPC-1+TRAIL kill,hiPSC survival
Cc1c(N=Nc2ccc(O)cc2)c(=O)n(-c2ccccc2)n1C,1,-6.5,2.4,-0.2,14.5,1.3
Nc1ccc(-c2nc3cc([N+](=O)[O-])ccc3o2)cc1,.,31.9,.,-2.3,23.4,0.2
O=C(Nc1ccc(Cl)cc1)c1nc[nH]c1C(=O)NCCCCNC(=O)c1[nH]cnc1C(=O)Nc1ccc(Cl)cc1,.,42.6,.,-6.0,.,2.1
C/C(=N\NC(=O)c1cc(Br)ccc1O)c1cccs1,0.4,21.2,64.7*,0.7,26.1,-2.6
Cc1cccc(/C(N)=N/OC(=O)c2cccs2)c1,0.1,41.0,90.3*,-5.1,23.7,-2.2
Cc1cccc(N(Cc2cc(=O)[nH]c3ccccc23)C(=O)CCl)c1,.,84.0*,.,-4.8,.,-0.5
O=C(/C=C/c1ccccc1)C1C(=O)c2ccccc2C1=O,0,87.3*,95.4*,-2.8,37.1,-3.1
CCN1CCN(Cc2ccc(NC(=O)c3cc(NC(=O)c4cc(-c5ccc(OC)cc5)n[nH]4)cc(OC)c3)cc2C(F)(F)F)CC1,.,87.6*,.,-8.1,31.2,-3.4
COc1ncccc1-c1nnn(-c2ccc(F)cc2)n1,0.5,28.3,51.3*,-1.1,21.3,-1.8
O=C(c1cc2ccccc2o1)N1CCN(c2cccc(Cl)c2)CC1,.,4.8,.,-2.2,.,-0.4
CCN(CC)c1ccc(/C=C(\C#N)c2nc(-c3cccs3)c(NC(C)=O)s2)cc1,1.1,.,-5.9,.,4.1,.
COc1ccc(C=C2SC(=S)NC2=O)cc1,.,20.2,.,.,.,0.6
COc1ccc(C(=O)Nc2ccccc2C(=O)Nc2cccc(C)n2)cc1,.,40.5,.,-2.9,.,0.2
COC(=O)c1ccc2c(c1)C(=O)/C(=C/c1ccc(O)cc1)O2,0.9,20.7,11.1,.,-1.0,-1.9
O=C(/C=C/Nc1ccc(S(=O)(=O)Nc2ncccn2)cc1)c1cccs1,.,8.7,.,-0.8,3.5,-0.6
O=C(Nc1ccccc1C(=O)O)c1ccc2ccccc2n1,0.4,36.2,56.0*,-3.2,21.6,1.5
Cc1ccc(Nc2nc(CSc3nnnn3C)cs2)cc1,0.4,50.6*,61.5*,-3.6,29.8,-3.0
COc1ccc(-c2cc(-c3ccccc3)c(C#N)c(S(C)=O)n2)cc1 (centres undefined),1,91.3*,-2.3,-6.1,39.6,-5.7
CC1(C)CC[C@]2(C(=O)n3ccnc3)CC[C@]3(C)[C@H](C(=O)C=C4[C@@]5(C)C=C(C#N)C(=O)C(C)(C)[C@@H]5CC[C@]43C)[C@@H]2C1,.,88.1*,.,.,.,-0.5
O=C(O)COc1ccc(NC(=O)c2ccc3c(c2)C(=O)N(CC2CCCO2)C3=O)cc1 (centres undefined),.,7.9,.,.,.,-2.9
C(=Cc1cnc2ccccc2n1)c1ccc2c(c1)OCO2,.,85.9*,.,.,.,-2.8
CC(=O)Nc1ccc(/C=C/c2nc3ccccc3o2)cc1,.,8.5,.,-3.2,.,-0.7
O=C(N/N=C/c1ccc(OC(=O)c2ccco2)cc1)c1ccccn1,0.5,26.0,51.8*,-0.5,34.5,-1.1
CCN1CCN(Cc2ccc(NC(=O)c3cc(NC(=O)c4ccno4)cc(OC)c3)cc2C(F)(F)F)CC1,.,10.8,.,-7.7,8.9,-1.5
CSCCC(NC(=O)OC(C)(C)C)C(=O)Oc1ccc2c(=O)c(-c3ccc4c(c3)OCCO4)coc2c1 (centres undefined),0.7,55.7*,26.4,-6.0,32.1,-2.9
O=C(CN1CC(c2ccccc2)CC1=O)N/N=C/c1cc(Br)ccc1O (centres undefined),1,52.0*,-3.6,0.0,33.9,-1.2
COc1cc(OC)c(C(=O)NCC(c2cccs2)N(C)C)cc1OC (centres undefined),1,-8.9,-3.8,0.9,5.3,-0.8
CCOc1ccc(OCc2cccc(C(=O)N3CCOCC3)c2)cc1,0.3,65.2*,72.1*,-3.4,42.8,-3.4
CN(C)CCN(C(=O)c1ccc2ccccc2c1)c1nc2cc3c(cc2s1)OCO3,.,-6.8,.,.,.,19.1*

# From PubChem BioAssay
